From ChEMBL document CHEMBL1124353, “(R)- and (S)-5,6,7,8-tetrahydro-1-hydroxy-N,N-dipropyl-9H-benzocyclohepten- 8-ylamine. Stereoselective interactions with 5-HT1A receptors in the brain” (J Med Chem, 1989) come the findings set out here.

For experiment [1], the system named is Rattus norvegicus. The experiment can be described thus: In vivo accumulations of dopamine in limbic of rat brain at 10 umol/Kg. Type of experiment: functional. In a few lines:
(§1)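 Nonreserpinised male Sprague–Dawley rats (180–220 g) given drug as hydrochloride sc in saline, 30 min before aromatic L-amino acid decarboxylase inhibitor NSD 1015; killed 30 min after NSD 1015. Striatum and limbic system (rhinal fissure landmark) dissected. 5-HTP or DOPA measured by ion-pair reversed-phase HPLC with electrochemical detection, ng/g; means ± SEM, n = 3–7 per dose group, Dunnett's test vs control.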

Experiment [2] relates to Rattus norvegicus. Briefly: In vivo accumulation of 5-HTP in limbic of rat brain for following at 10 umol/Kg. It counts as functional. In a few lines: as §1
The test system of experiment [3] is Rattus norvegicus. The experiment can be described thus: In vivo accumulation of 5-HTP in limbic of rat brain at 3.2 umol/Kg. It counts as functional. In a few lines: as §1
The test system of experiment [4] is Rattus norvegicus. Briefly: In vivo accumulation 5-HTP in striatum of rat brain at 10 umol/Kg. It counts as functional. In a few lines: as §1
In experiment [5] the target is T1, 5-hydroxytryptamine receptor 1A (Rattus norvegicus, UniProt P19327).
T1 sequence (P19327 whole entry): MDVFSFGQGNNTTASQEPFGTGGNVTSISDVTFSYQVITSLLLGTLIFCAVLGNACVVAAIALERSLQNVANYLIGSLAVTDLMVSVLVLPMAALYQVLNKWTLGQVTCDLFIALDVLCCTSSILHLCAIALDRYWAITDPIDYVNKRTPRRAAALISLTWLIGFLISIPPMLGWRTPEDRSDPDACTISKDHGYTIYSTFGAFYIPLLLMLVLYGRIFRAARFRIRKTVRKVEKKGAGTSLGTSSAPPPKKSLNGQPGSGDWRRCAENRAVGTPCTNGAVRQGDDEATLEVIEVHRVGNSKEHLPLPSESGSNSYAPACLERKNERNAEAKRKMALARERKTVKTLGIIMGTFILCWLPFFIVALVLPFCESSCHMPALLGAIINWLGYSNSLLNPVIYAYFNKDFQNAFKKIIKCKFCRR
Briefly: Affinity for 5-hydroxytryptamine 1A receptor site. In a few lines:
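Rat (male Sprague–Dawley) cortex plus hippocampus homogenised in 50 mM Tris-HCl with 4.0 mM CaCl2 and 5.7 mM ascorbate, pH 7.5, washed, pooled (≥6 rats), pargyline 10 μM pretreated. Incubated at 37 °C for 10 min with 2 nM [3H]-8-OH-DPAT and 1–300 nM competitor. Filtered, scintillation counted; 10 μM 5-HT defines nonspecific binding. Ki from nonlinear least-squares using Kd 1.4 nM.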

The test system of experiment [6] is Rattus norvegicus. The experiment can be described thus: In vivo accumulation of 5-HTP in limbic of rat brain for following at 32 umol/Kg. It counts as functional. In a few lines: as §1
In experiment [7] the test system is Rattus norvegicus. The experiment can be described thus: In vivo accumulations of dopamine in limbic of rat brain for at 3.2 umol/Kg. It counts as functional. In a few lines: as §1
Experiment [8] concerns Rattus norvegicus. Briefly: In vivo accumulation 5-HTP in striatum of rat brain striatum at 32 umol/Kg. Type of experiment: functional. An outline of the steps:
as §1

Experiment [9] concerns Rattus norvegicus. Briefly: In vivo accumulation of dopamine in striatum of rat brain at 10 umol/Kg. Type of experiment: functional. In a few lines: as §1
For experiment [10], the system named is Rattus norvegicus. Briefly: In vivo accumulations of dopamine in limbic of rat brain at 32 umol/Kg. Type of experiment: functional. In a few lines:
as §1

Experiment [11] has as its system Rattus norvegicus. The experiment can be described thus: In vivo accumulation of dopamine in striatum of rat brain at 32 umol/Kg. Type of experiment: functional. An outline of the steps: as §1
Experiment [12] has as its system Rattus norvegicus. The experiment can be described thus: In vivo accumulation of dopamine in striatum of rat brain at 3.2 umol/Kg. Type of experiment: functional. In a few lines: as §1
In experiment [13] the test system is Rattus norvegicus. Briefly: In vivo accumulation of dopamine in striatum of rat brain at 32 umol/kg with reserpine pretreatment. Type of experiment: functional. An outline of the steps: (§2)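 Male Sprague–Dawley rats pretreated with reserpine (8 μmol/kg, 4 h before), then given drug sc as hydrochloride in saline 30 min before NSD 1015 decarboxylase inhibition; killed 30 min later. Striatal and limbic 5-HTP or DOPA determined by ion-pair reversed-phase HPLC with electrochemical detection, ng/g; means ± SEM, n = 3–7; Dunnett's test vs reserpinised controls.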

Experiment [14] concerns Rattus norvegicus. The experiment can be described thus: In vivo accumulation 5-HTP in striatum of rat brain at 3.2 umol/Kg. It counts as functional. An outline of the steps: as §1
Experiment [15] has as its system Rattus norvegicus. The experiment can be described thus: In vivo accumulation 5-HTP in striatum of rat brain striatum at 32 umol/kg reserpine pretreatment. It counts as functional. In a few lines:
as §2

In experiment [16] the test system is Rattus norvegicus. The experiment can be described thus: In vivo accumulation of 5-HTP in limbic of rat brain for following at 32 umol/kg reserpine pretreatment. It counts as functional. In a few lines:
as §2

Some results are limits rather than exact numbers.

In the case of `CCCN(CCC)[C@@H]1CCCc2cccc(O)c2C1`, the Dose in the experiment with Rattus norvegicus [1] came out at 314 µM/kg; with Rattus norvegicus [2] it was 122 µM/kg; in the experiment on Rattus norvegicus [3], 132 µM/kg; with Rattus norvegicus [4] it was 60 µM/kg; in the experiment on Rattus norvegicus [6], 76 µM/kg; in the experiment with Rattus norvegicus [7], 408 µM/kg. For the same compound, the Dose in the experiment with Rattus norvegicus [8] came out at 54 µM/kg; in the experiment with Rattus norvegicus [9] it was 919 µM/kg; in the experiment on Rattus norvegicus [10] it was 437 µM/kg; with Rattus norvegicus [11] it was 1035 µM/kg; in the experiment on Rattus norvegicus [12] it was 1068 µM/kg. This compound also displayed a Ki in experiment [5] of 29.7 nM.
On to `CCCN(CCC)[C@H]1CCCc2cccc(O)c2C1`, for which the Dose with Rattus norvegicus [1] was 381 µM/kg; in the experiment with Rattus norvegicus [13] it was 1934 µM/kg; in the experiment with Rattus norvegicus [2], 170 µM/kg; in the experiment with Rattus norvegicus [3], 194 µM/kg; in the experiment with Rattus norvegicus [4], 98 µM/kg; in the experiment with Rattus norvegicus [14], 110 µM/kg. Also, the Dose was found to be 74 µM/kg in the experiment with Rattus norvegicus [15]; 331 µM/kg with Rattus norvegicus [7]; 830 µM/kg in the experiment on Rattus norvegicus [9]; 1003 µM/kg in the experiment with Rattus norvegicus [12]; 154 µM/kg in the experiment with Rattus norvegicus [16]. Also, the inhibition constant (Ki) in [5] is more than 300 nM.

Broadly, the Ki is the equilibrium dissociation constant of an inhibitor or competing ligand from its target.
